In ChEMBL document CHEMBL1145119, “Esters, retroesters, and a retroamide of palmitic acid: pool for the first selective inhibitors of N-palmitoylethanolamine-selective acid amidase” (J Med Chem, 2003):

How the values were obtained:
[1] = target: T1, Fatty-acid amide hydrolase 1 (Rattus norvegicus) (UniProt P97612); assay: Inhibition of fatty acid amide hydrolase (FAAH) from rat brain homogenates at 10 uM; format: tissue-based
T1 sequence (whole entry): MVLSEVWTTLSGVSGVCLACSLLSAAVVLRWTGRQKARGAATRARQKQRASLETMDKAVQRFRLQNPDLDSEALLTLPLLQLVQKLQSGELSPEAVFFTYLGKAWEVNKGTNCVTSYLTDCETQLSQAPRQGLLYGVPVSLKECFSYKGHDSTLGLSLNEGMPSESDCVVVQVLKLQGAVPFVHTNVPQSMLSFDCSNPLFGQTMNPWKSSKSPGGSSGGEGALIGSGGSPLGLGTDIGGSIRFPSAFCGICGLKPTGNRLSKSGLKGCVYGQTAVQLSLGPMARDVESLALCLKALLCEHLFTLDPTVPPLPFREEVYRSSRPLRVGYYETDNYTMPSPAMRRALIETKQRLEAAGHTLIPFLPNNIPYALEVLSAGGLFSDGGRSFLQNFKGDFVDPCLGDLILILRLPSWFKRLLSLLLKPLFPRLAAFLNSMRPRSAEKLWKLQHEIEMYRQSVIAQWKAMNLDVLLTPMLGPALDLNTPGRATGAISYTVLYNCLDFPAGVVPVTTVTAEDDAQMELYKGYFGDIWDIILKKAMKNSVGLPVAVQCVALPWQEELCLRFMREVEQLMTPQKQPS
In short: (§1)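 Hydrolysis of [3H]-anandamide by rat brain homogenate was measured at assay pH 7.6. Compound was mostly tested over 0.5–100 μM, and percent inhibition is given at 10 and 100 μM. A value below 0 means activity remaining exceeded 100%.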

[2] = target: T1, Fatty-acid amide hydrolase 1 (Rattus norvegicus); assay: Inhibition of fatty acid amide hydrolase (FAAH) from rat brain homogenates at 100 uM; format: tissue-based; in short: as §1
[3] = target: Cannabinoid receptor 2 (Homo sapiens) (UniProt P34972); assay: Binding affinity against human CB2 receptor by using CHO-hCB2 transfected cell membrane [3H]WIN-55212-2 as radioligand at 10 uM
In short: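 Membranes from CHO cells transfected with human CB2 were incubated with 1 nM [3H]-WIN55,212-2 and test compound at 10 μM. Nonspecific binding was defined with 10 μM HU-210. The value is percent inhibition of specific radioligand binding.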

[4] = target: Cannabinoid receptor 1 (Homo sapiens) (UniProt P21554); assay: Binding affinity against human Cannabinoid receptor 1 using CHO-hCB1 transfected cell membrane and [3H]CP-55940 as radioligand at 10 uM
In short: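 Membranes from CHO cells transfected with human CB1 were incubated with 1 nM [3H]-CP55,940 and test compound at 10 μM. Nonspecific binding was defined with 10 μM HU-210. The value is percent inhibition of specific radioligand binding.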

[5] = target: N-acylethanolamine-hydrolyzing acid amidase (Rattus norvegicus) (UniProt Q5KTC7); assay: Inhibition of N-palmitoylethanolamine-selective acid amidase (NPAA) from rat lung homogenates at 100 uM
[6] = target: T1, Fatty-acid amide hydrolase 1 (Rattus norvegicus); assay: Compound was tested for the inhibition of fatty acid amide hydrolase from rat brain homogenates at 10 uM in buffer A of pH 9 by using 100 uM [3H]ethanolamine-labeled anandamide as substrate; format: tissue-based
[7] = target: T1, Fatty-acid amide hydrolase 1 (Rattus norvegicus); assay: Compound was tested for the inhibition of fatty acid amide hydrolase from rat brain homogenates at 10 uM in buffer A of pH 6 by using 100 uM [3H]ethanolamine-labeled anandamide as substrate; format: tissue-based
[8] = target: T1, Fatty-acid amide hydrolase 1 (Rattus norvegicus); assay: Compound was tested for the inhibition of fatty acid amide hydrolase from rat brain homogenates at 10 uM in buffer A of pH 6 by using 10 uM [3H]ethanolamine-labeled anandamide as substrate
In short: (§2)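 The rat brain homogenate FAAH assay used 10 μM [3H]-ethanolamine-labeled anandamide as substrate. Protein was 10 μg per assay at pH 6 and 3 μg at pH 9. Buffer A was 10 mM Tris-HCl and 1 mM EDTA with fatty acid-free BSA. Buffer B was 125 mM Tris, 1 mM EDTA, 0.2% glycerol, 0.02% Triton X-100 and 0.4 mM HEPES, without BSA. pH was adjusted with NaOH or HCl. Compounds were tested at 10, 30 and 100 μM. The value is percent inhibition.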

[9] = target: T1, Fatty-acid amide hydrolase 1 (Rattus norvegicus); assay: Compound was tested for the inhibition of fatty acid amide hydrolase from rat brain homogenates at 10 uM in buffer B of pH 9 by using 100 uM [3H]ethanolamine-labeled anandamide as substrate; format: tissue-based
[10] = target: T1, Fatty-acid amide hydrolase 1 (Rattus norvegicus); assay: Compound was tested for the inhibition of fatty acid amide hydrolase from rat brain homogenates at 10 uM in buffer B of pH 6 by using 100 uM [3H]ethanolamine-labeled anandamide as substrate; format: tissue-based
[11] = target: T1, Fatty-acid amide hydrolase 1 (Rattus norvegicus); assay: Compound was tested for the inhibition of fatty acid amide hydrolase from rat brain homogenates at 10 uM in buffer A of pH 6 by using 30 uM [3H]ethanolamine-labeled anandamide as substrate; format: tissue-based
[12] = target: T1, Fatty-acid amide hydrolase 1 (Rattus norvegicus); assay: Compound was tested for the inhibition of fatty acid amide hydrolase from rat brain homogenates at 10 uM in buffer B of pH 6 by using 10 uM [3H]ethanolamine-labeled anandamide as substrate; format: tissue-based; in short: as §2
[13] = target: T1, Fatty-acid amide hydrolase 1 (Rattus norvegicus); assay: Compound was tested for the inhibition of fatty acid amide hydrolase from rat brain homogenates at 10 uM in buffer B of pH 9 by using 10 uM [3H]ethanolamine-labeled anandamide as substrate; format: tissue-based; in short: as §2
[14] = target: T1, Fatty-acid amide hydrolase 1 (Rattus norvegicus); assay: Compound was tested for the inhibition of fatty acid amide hydrolase from rat brain homogenates at 10 uM in buffer A of pH 9 by using 30 uM [3H]ethanolamine-labeled anandamide as substrate; format: tissue-based
[15] = system: RBL-2H3; assay: Compound was tested for the inhibition of [3H]anandamide Uptake in RBL-2H3 cells at 10 uM; format: functional; details: Rattus norvegicus
In short: (§3)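 RBL-2H3 cells (passage 38) were preincubated with compound (10, 30 or 100 μM). They were then exposed to 2 μM [3H]-arachidonoyl-labeled anandamide for 8 min. Uptake was taken as accumulation in cell wells minus parallel cell-free wells. 200 μM AM404 served as positive control in every assay. The value is percent inhibition of uptake.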

[16] = target: T1, Fatty-acid amide hydrolase 1 (Rattus norvegicus); assay: Compound was tested for the inhibition of fatty acid amide hydrolase from rat brain homogenates at 10 uM in buffer A of pH 9 by using 10 uM [3H]ethanolamine-labeled anandamide as substrate; format: tissue-based; in short: as §2
[17] = system: RBL-2H3; assay: Compound was tested for the inhibition of [3H]anandamide Uptake in RBL-2H3 cells at 30 uM; format: functional; details: Rattus norvegicus; in short: as §3
[18] = system: RBL-2H3; assay: Compound was tested for the inhibition of [3H]anandamide Uptake in RBL-2H3 cells at 100 uM; format: functional; details: Rattus norvegicus; in short: as §3
[19] = species on record: Rattus norvegicus; assay: Compound was tested for the inhibition of N-palmitoylethanolamine-selective acid amidase (NPAA) from rat lung homogenates at 100 uM
In short: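 Enzyme (12 μg protein) was solubilized from the 12 000 × g pellet of rat lung homogenate. It was incubated with 100 μM [14C]-N-palmitoylethanolamine (10 000 cpm) and 100 μM compound for 30 min at 37 °C. Buffer was 50 mM citrate–sodium phosphate, pH 5.0, with 3 mM DTT and 0.1% Triton X-100. Radioactivity was read by imaging scan. The value is percent inhibition.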

Cannabinoid receptor 1 (Homo sapiens), sequence (P21554 whole entry): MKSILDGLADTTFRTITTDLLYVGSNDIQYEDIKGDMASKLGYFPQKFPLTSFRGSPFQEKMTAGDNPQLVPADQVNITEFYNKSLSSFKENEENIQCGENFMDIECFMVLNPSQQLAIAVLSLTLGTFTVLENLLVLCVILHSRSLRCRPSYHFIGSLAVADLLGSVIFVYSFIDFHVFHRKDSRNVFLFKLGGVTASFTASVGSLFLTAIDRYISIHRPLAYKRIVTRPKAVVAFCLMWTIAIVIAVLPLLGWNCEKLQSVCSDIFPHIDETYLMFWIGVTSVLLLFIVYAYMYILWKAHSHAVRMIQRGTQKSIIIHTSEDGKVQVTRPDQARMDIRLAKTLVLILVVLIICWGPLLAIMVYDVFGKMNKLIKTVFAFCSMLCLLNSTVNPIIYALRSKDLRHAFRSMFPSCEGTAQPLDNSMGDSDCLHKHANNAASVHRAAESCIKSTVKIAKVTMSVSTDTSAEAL
N-acylethanolamine-hydrolyzing acid amidase (Rattus norvegicus), sequence (Q5KTC7 whole entry, looked up): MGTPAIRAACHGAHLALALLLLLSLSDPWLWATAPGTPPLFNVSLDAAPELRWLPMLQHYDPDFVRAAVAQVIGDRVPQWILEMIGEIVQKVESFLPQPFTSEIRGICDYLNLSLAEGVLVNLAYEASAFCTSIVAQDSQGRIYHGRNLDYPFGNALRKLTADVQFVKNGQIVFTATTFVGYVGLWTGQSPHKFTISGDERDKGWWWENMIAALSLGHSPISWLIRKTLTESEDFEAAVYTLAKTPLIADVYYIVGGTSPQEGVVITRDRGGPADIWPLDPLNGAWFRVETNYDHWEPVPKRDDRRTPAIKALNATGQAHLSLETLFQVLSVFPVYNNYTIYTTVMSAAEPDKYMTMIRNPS
Cannabinoid receptor 2 (Homo sapiens), sequence (P34972 whole entry): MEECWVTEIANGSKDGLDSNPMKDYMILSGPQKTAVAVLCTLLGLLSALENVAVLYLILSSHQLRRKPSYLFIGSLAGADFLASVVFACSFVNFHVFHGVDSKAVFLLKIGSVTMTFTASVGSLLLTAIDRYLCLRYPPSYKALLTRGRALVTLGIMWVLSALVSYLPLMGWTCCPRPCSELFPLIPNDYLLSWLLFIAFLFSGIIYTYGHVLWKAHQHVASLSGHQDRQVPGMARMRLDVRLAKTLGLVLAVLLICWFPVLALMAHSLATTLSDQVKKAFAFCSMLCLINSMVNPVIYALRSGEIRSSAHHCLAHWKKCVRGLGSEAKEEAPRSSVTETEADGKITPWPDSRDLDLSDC

SMILES	inhibition [1] [%]	inhibition [2] [%]	inhibition [3] [%]	inhibition [4] [%]	inhibition [5] [%]	inhibition [6] [%]	inhibition [7] [%]	inhibition [8] [%]	inhibition [9] [%]	inhibition [10] [%]	inhibition [11] [%]	inhibition [12] [%]	inhibition [13] [%]	inhibition [14] [%]	inhibition at 10 µM [15] [%]	inhibition [16] [%]	inhibition at 30 µM [17] [%]	inhibition at 100 µM [18] [%]	inhibition [19] [%]
CCCCCCCCCCCCCCCC(=O)OC(C)(C)C	< 0	< 0	14	14	23														
CCCCCCCCCCCCCCCC(=O)NC	35	68	8	3	30														
CCCCCCCCCCCCCCCC(=O)OCc1ccccc1	6	24	5	5	50														
CCCCCCCCCCCCCCCCOC(=O)CC [HEXADECYLPROPIONATE]	< 0	< 0	2	12	71	4	< 0	2	< 0	< 0	< 0	5	< 0	21	11	26	12	15	
CCCCCCCCCCCCCCCCOC(C)=O	< 0	< 0	9	10	68														
CCCCCCCCCCCCCCCC(=O)NCCO	49	68	14	24	34														
CCCCCCCCCCCCCCCC(=O)NC1CCCCC1	8	11	8	34	23														
CCCCCCCCCCCCCCCC(=O)OC	18	69	14	11															64
CCCCCCCCCCCCCCCC(=O)OC1CCCCC1 [CYCLOHEXYL PALMITATE]	6	36	6	14	84	12	37	8	46	51	2	20	12	17	5	5	16	29	
CCCCCCCCCCCCCCCNC(=O)CCO	< 0	8	3	4	77	7	2	8	< 0	16		11	6	5	8	20	13	28	
CCCCCCCCCCCCCCCC(=O)OCCBr	19	31	2	2	45														
C=CCOC(=O)CCCCCCCCCCCCCCC	16	36	1	2	48														
CCCCCCCCCCCCCCCC(=O)NC(C)C	30	52	12	25	25														
CCCCCCCCCCCCCCCC(=O)OC(C)C	< 0	< 0	0.5	8	44														
CCCCCCCCCCCCCCCC(=O)OCCCl	27	45	6	14	55														
